From PubChem BioAssay come the findings set out here.

Activity calls are given as the source filed them.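 Rule for the calls, unless noted: active = viability at or under a set limit in both replicates, limit being median viability minus 3 SD (cut at about 48% in these data, passing the limit was not always enough); inconclusive = at or under the limit in just one replicate; inactive = at or above the limit in both replicates.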

Test [1] can be described thus: Her2 expression decrease, cell viability multiplex – SKBR3 breast tumor cells, AlphaScreen, ATP viability, primary screen (AID 461;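 active = Her2 level under about 52% in both replicate screens, with viability over 70% of control, limit read from the data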;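 for Her2 level: lower value means less Her2 protein in the cells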;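 for viability: percent of carrier control wells set as 100% viability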). The settings on record: SKBR3 Her2 protein level, 18-24 h, measured here: SKBR3 viability, ATP luminescence, at 10 µM.
Test [2] addresses Receptor tyrosine-protein kinase erbB-2 (Homo sapiens) (UniProt P04626). Described as above. The note with it: 18-24 h, at 10 µM, stronger effect = lower value.
Test [3] can be described thus: reduced viability of SK-BR-3 breast cancer cells – cell-based, 24 h, human, pilot screen (AID 572;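 active = viability at or below 10% of carrier control in both of two separate runs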;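 note: compound exposure lasted between 18 and 24 h rather than exactly 24 h; 100% = carrier-treated control wells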). The settings on record: SK-BR-3 viability, CellTiter-Glo luminescence, at 10 µM, stronger effect = lower value.
Test [4] can be described thus: HUVEC growth inhibition – cell-based, human, primary screen (AID 575;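 active = viability at or below 30% in both replicate assays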;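 note: 100% = median of untreated cell wells with 0.1% DMSO on each plate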). The settings on record: HUVEC proliferation, CellTiter-Glo luminescence, 72 h; at 10 µM; stronger effect = lower value. In short, it runs like this:
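Test system: primary human umbilical vein endothelial cells. Quantity: 1250 cells/well. Compound: single 10 µM dose, 0.1% DMSO, from 5x medium stock. Timing: 72 h treatment at 37 °C. Detection: ATP-based CellTiter-Glo luminescent read. Benchmarks: vehicle and MePR control wells. Format: 384-well plates coated with collagen.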

Test [5] in a line: H69AR cell proliferation blockers – human, duplicate replicates, primary screen (AID 580).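 Note: 100% = mean luminescence of untreated wells and 0% = no signal.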 The settings on record: H69AR lung tumor cells viability, ATP luminescence, 72 h; at 10 µM; stronger effect = lower value.
Test [6] in a line: MRP1 drug-resistance reversers in H69AR cells – cell-based, doxorubicin co-treatment, pilot screen (AID 601;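 active = viability loss from added drug above about 55%, and viability with drug at most 40%, in both replicates, limit read from the data, passing the limit was not always enough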). The note with it: CellTiter-Glo, 72 h, at 10 µM; for differential viability (reversal): stronger effect = higher value.
Test [7] can be described thus: yeast transport mutant growth inhibition pilot in 384-well plates, post-Golgi transport modulator project (AID 636; in the data active = inhibition above about 31%). The note with it: absorbance 615 nm, about 18 h, stronger effect = higher value.
Test [8] in a line: growth suppression of yeast trafficking mutant, preliminary HTS, modulators of trafficking downstream of Golgi apparatus project, 1536-format plate, OD 615 nm (AID 637; in the data active = inhibition above about 30%). The settings on record: yeast transport mutant growth, absorbance 615 nm, 18 h; stronger effect = higher value.
The mark [9] stands for this setting: H69AR cells + 2 uM doxorubicin, measured here: viability with 2 uM doxorubicin, stronger effect = lower value.
The mark [10] stands for this setting: H69AR cells, compound alone cytotoxicity.

Receptor tyrosine-protein kinase erbB-2 (Homo sapiens), sequence (P04626 whole entry, looked up): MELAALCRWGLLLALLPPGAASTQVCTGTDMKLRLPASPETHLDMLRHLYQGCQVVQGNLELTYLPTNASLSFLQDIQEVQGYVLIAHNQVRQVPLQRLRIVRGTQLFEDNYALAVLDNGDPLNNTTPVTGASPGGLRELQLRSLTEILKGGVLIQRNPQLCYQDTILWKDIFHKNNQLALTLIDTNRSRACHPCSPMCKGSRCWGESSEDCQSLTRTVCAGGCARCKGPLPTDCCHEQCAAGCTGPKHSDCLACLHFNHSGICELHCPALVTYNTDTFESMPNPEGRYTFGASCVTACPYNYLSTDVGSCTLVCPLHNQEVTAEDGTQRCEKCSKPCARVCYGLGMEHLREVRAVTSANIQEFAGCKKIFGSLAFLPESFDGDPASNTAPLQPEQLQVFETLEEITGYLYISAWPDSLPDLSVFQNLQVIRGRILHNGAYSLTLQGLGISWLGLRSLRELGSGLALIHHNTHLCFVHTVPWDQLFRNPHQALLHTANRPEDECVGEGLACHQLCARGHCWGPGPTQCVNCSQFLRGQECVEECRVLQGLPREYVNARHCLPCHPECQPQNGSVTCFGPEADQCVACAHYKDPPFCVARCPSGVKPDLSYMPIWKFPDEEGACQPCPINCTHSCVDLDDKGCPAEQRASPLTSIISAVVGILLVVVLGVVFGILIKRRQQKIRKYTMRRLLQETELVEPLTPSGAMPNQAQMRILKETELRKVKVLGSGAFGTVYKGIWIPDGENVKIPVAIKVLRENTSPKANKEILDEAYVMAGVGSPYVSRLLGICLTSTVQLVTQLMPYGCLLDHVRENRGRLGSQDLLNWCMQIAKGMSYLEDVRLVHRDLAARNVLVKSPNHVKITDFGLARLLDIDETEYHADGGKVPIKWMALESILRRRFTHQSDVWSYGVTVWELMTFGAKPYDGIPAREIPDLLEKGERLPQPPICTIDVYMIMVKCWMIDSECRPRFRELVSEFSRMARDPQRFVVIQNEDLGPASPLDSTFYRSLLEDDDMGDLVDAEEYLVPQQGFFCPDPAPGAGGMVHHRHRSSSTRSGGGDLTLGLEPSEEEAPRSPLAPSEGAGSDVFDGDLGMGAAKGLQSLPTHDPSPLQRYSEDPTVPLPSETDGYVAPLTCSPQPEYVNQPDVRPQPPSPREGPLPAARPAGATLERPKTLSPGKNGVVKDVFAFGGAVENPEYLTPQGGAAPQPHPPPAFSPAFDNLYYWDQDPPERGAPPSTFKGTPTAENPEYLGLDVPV

Turning to `Cn1c(=O)n(CC(=O)OCc2ccccc2)c(=O)c2c1nc1n2CCCN1C1CCCCC1`, the viability in test [1] was 81%; in test [3], 81% (inactive); in test [4], 96.4% (inactive); in test [5], 78.7% (inactive); in test [6] (setting [9]), 45.9%; in test [6] (setting [10]), 78.7%. Also, the Her2 level in test [2] is 86% (inactive). Moreover, the differential viability (reversal) in test [6] (H69AR cells + 2 uM doxorubicin) is 32.8% (inactive). The results for the inhibition in test [7] and in test [8] were -6.35% (inactive) and -0.16% (inactive), respectively.

On to `O=C(O)CCCCCCC1C(=O)NC(=O)N1CCC(O)C1CCCCC1` (centres undefined), for which the viability in test [1] is 108%; in test [3], 108% (inactive); in test [4], 79.8% (inactive); in test [5] it was 99.3% (inactive); in test [6] (setting [9]), 104%; in test [6] (setting [10]), 99.3%. Besides, the Her2 level in test [2] is 108% (inactive). Further, the differential viability (reversal) in test [6] (H69AR cells + 2 uM doxorubicin) was -4.75% (inactive).

Regarding `Cc1onc(-c2ccccc2Cl)c1C(=O)Nc1cccnc1`, the viability was 102% in test [1]; 102% (inactive) in test [3]; 103% (inactive) in test [4]; 95.6% (inactive) in test [5]; 94.2% in test [6] (setting [9]); 95.6% in test [6] (setting [10]). Further, the Her2 level in test [2] was 72% (inactive). Also, in test [6] (H69AR cells + 2 uM doxorubicin), the differential viability (reversal) was 1.41% (inactive). In addition, the figures for the inhibition in test [7] and in test [8] were -7.57% (inactive) and -1.31% (inactive), respectively.

With `CN1CCN2c3ccccc3Cc3ccccc3C2C1` (centres undefined), the viability in test [1] was 82.5%; in test [3], 82.5% (inactive); in test [4] it was 73.4% (inactive); in test [5] it was 90.2% (inactive); in test [6] (setting [9]) it was 89.1%; in test [6] (setting [10]), 90.2%. Besides, in test [2], the Her2 level was 117% (inactive). Besides, the differential viability (reversal) in test [6] (H69AR cells + 2 uM doxorubicin) is 1.02% (inactive).

For the molecule `Fc1ccc(-n2c(Cc3ccccc3)nnc2SCc2nc(-c3cccs3)no2)cc1`, the viability was 99.5% in test [1]; 99.5% (inactive) in test [3]; 73.1% (inactive) in test [4]; 94.1% (inactive) in test [5]; 76.2% in test [6] (setting [9]); 94.1% in test [6] (setting [10]). In addition, in test [2], the Her2 level was 92.5% (inactive). In addition, the differential viability (reversal) in test [6] (H69AR cells + 2 uM doxorubicin) is 17.9% (inactive). In addition, the inhibition in test [7] is -3.73% (inactive); in test [8], -0.98% (inactive).

As for `Cc1ccccc1NC(=O)Cc1nnc(SCC(=O)N2CCN(c3ccccc3)CC2)n1C`, the viability in test [1] was 110%; in test [3] it was 110% (inactive); in test [4], 101% (inactive); in test [5], 98.2% (inactive); in test [6] (setting [9]), 92.5%; in test [6] (setting [10]) it was 98.2%. In addition, in test [2], the Her2 level is 108% (inactive). Further, the differential viability (reversal) in test [6] (H69AR cells + 2 uM doxorubicin) was 5.74% (inactive). For the same molecule, the inhibition in test [7] was -5.53% (inactive); in test [8] it was -6.67% (inactive).

As for `CN1CCCN=C1COC(=O)C(O)(c1ccccc1)C1CCCCC1` (centres undefined), the viability in test [1] was 95%; in test [3] it was 95% (inactive); in test [4], 95% (inactive); in test [5] it was 91.6% (inactive); in test [6] (setting [9]), 88.4%; in test [6] (setting [10]) it was 91.6%. Moreover, the Her2 level in test [2] is 79.5% (inactive). The differential viability (reversal) in test [6] (H69AR cells + 2 uM doxorubicin) was 3.15% (inactive).

Consider `O=C(CN1CCN(c2ncccn2)CC1)Nc1ccccc1-n1cccc1`, for which the viability was 102% in test [1]; 102% (inactive) in test [3]; 81.4% (inactive) in test [4]; 92.9% (inactive) in test [5]; 90.5% in test [6] (setting [9]); 92.9% in test [6] (setting [10]). Also, the Her2 level in test [2] was 79% (inactive). Further, the differential viability (reversal) in test [6] (H69AR cells + 2 uM doxorubicin) is 2.44% (inactive). Moreover, the values for the inhibition in test [7] and in test [8] were -1.43% (inactive) and -6.83% (inactive), respectively.

`Cc1ccc(-c2cc(C(=O)O)n[nH]2)o1`: the viability was 95.5% in test [1]; 95.5% (inactive) in test [3]; 98.7% (inactive) in test [4]; 99.3% (inactive) in test [5]; 101% in test [6] (setting [9]); 99.3% in test [6] (setting [10]). Further, in test [2], the Her2 level is 128% (inactive). In test [6] (H69AR cells + 2 uM doxorubicin), the differential viability (reversal) is -1.46% (inactive). Further, the inhibition is -3.01% (inactive) in test [7] and -0.16% (inactive) in test [8].

Take `CCc1cc(C(=O)OC)c(NC(=O)CCC(=O)O)s1`: the viability in test [1] was 96.5%; in test [3], 96.5% (inactive); in test [4] it was 87.6% (inactive); in test [5], 107% (inactive); in test [6] (setting [9]), 89.1%; in test [6] (setting [10]), 107%. In addition, the Her2 level in test [2] was 96% (inactive). In addition, the differential viability (reversal) in test [6] (H69AR cells + 2 uM doxorubicin) was 17.8% (inactive). The inhibition in test [7] was -2.53% (inactive); in test [8], 0% (inactive).

For the molecule `Nc1nnc(-c2ccccc2)c(-c2ccccc2)n1`, the viability in test [1] is 96.5%; in test [3], 96.5% (inactive); in test [4], 86.4% (inactive); in test [5], 99.2% (inactive); in test [6] (setting [9]) it was 94%; in test [6] (setting [10]) it was 99.2%. Besides, the Her2 level in test [2] is 90% (inactive). The differential viability (reversal) in test [6] (H69AR cells + 2 uM doxorubicin) is 5.16% (inactive). Also, the inhibition in test [7] was -4.53% (inactive); in test [8], 7.42% (inactive).

Consider `Cn1c(-c2ccccc2)cc(=O)c2ccccc21`, for which the viability in test [1] is 98.5%; in test [3], 98.5% (inactive); in test [4] it was 102% (inactive); in test [5] it was 96.6% (inactive); in test [6] (setting [9]), 103%; in test [6] (setting [10]), 96.6%. In addition, in test [2], the Her2 level was 109% (inactive). Besides, the differential viability (reversal) in test [6] (H69AR cells + 2 uM doxorubicin) is -6.83% (inactive). Besides, the inhibition was -1.43% (inactive) in test [7] and -2.13% (inactive) in test [8].

Consider `CCN(CC)CCN1C(=O)C(=O)/C(=C(/O)c2c(C)[nH]c(C(=O)OC)c2C)C1c1ccco1` (centres undefined), for which the viability is 88% in test [1]; 88% (inactive) in test [3]; 107% (inactive) in test [4]; 93.4% (inactive) in test [5]; 96.6% in test [6] (setting [9]); 93.4% in test [6] (setting [10]). Further, the Her2 level in test [2] was 105% (inactive). Moreover, in test [6] (H69AR cells + 2 uM doxorubicin), the differential viability (reversal) is -3.21% (inactive). Further, the inhibition in test [7] is -4.8% (inactive); in test [8], -0.16% (inactive).

As to `CC(C)(C)Nc1nc(NC(C)(C)C)nc(-n2ccnc2)n1`, the viability is 122% in test [1]; 122% (inactive) in test [3]; 69% (inactive) in test [4]; 88.6% (inactive) in test [5]; 87.6% in test [6] (setting [9]); 88.6% in test [6] (setting [10]). The Her2 level in test [2] is 80% (inactive). For the same molecule, the differential viability (reversal) in test [6] (H69AR cells + 2 uM doxorubicin) was 1.06% (inactive). Also, the inhibition was -0.26% (inactive) in test [7] and 10.8% (inactive) in test [8].

`O=C(Nc1ccccc1)N(O)c1ccc(Cl)cc1`: the viability is 93% in test [1]; 93% (inactive) in test [3]; 88.5% (inactive) in test [4]; 89.7% (inactive) in test [5]; 77.9% in test [6] (setting [9]); 89.7% in test [6] (setting [10]). Also, the Her2 level in test [2] is 79% (inactive). For the same molecule, in test [6] (H69AR cells + 2 uM doxorubicin), the differential viability (reversal) is 11.8% (inactive). Further, the figures for the inhibition in test [7] and in test [8] were -2.11% (inactive) and -4.5% (inactive), respectively.

In the case of `COc1cccc(NS(=O)(=O)c2cc(C)sc2C)c1`, the viability in test [1] was 93.5%; in test [3] it was 93.5% (inactive); in test [4] it was 97.5% (inactive); in test [5] it was 94.3% (inactive); in test [6] (setting [9]), 92.1%; in test [6] (setting [10]), 94.3%. For the same molecule, in test [2], the Her2 level was 94% (inactive). In addition, the differential viability (reversal) in test [6] (H69AR cells + 2 uM doxorubicin) is 2.18% (inactive). Besides, the inhibition in test [7] was -2.89% (inactive); in test [8], -6.67% (inactive).
